The species entered for assay [1] is Homo sapiens. As to the kind of experiment: Selectivity ratio of Ki for kappa opioid receptor to Ki for mu opioid receptor. The essentials:
(§1)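 CHO cell membranes (50 µg) expressing cloned mu, delta or kappa opioid receptors, labelled with […] (mu), [3H]NTI (delta) or [3H]norBNI (kappa), with varying drug concentrations, 90 min at 30 °C. […] IC50 from Hill-plot linear regression, converted to Ki by Cheng-Prusoff.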

For assay [2], the species on record is Homo sapiens. As to the kind of experiment: Selectivity ratio of Ki for delta opioid receptor to Ki for mu opioid receptor. In short, it runs like this:
as §1

Assay [3] concerns the target T1, Mu-type opioid receptor (Homo sapiens, UniProt P35372). As to the kind of experiment: […] activity against mu opioid receptor expressed in CHO cells assessed as stimulation [35S]GTPgammaS binding relative to DAMGO. Format: functional, cell-based. More on the design: concentration or dose not given beside the values. The essentials: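 Membranes (10 µg) from the same receptor-expressing CHO cells incubated 30 min with 10 µM GDP, 0.1 nM [35S]GTPγS and varying drug concentrations. Nonspecific binding defined by 10 µM unlabelled GTPγS. Relative Emax and EC50 from nonlinear regression of concentration-effect curves.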

Assay [4] addresses T1, Mu-type opioid receptor. The note with it: CHO.
For assay [5], the target named is T1, Mu-type opioid receptor. The assay is described as follows: Displacement of [3H]DAMGO from mu opioid receptor expressed in CHO cells. It is filed as cell-based. (In general: Displacement assays read how much labelled ligand stays bound in the presence of the test substance.)
Assay [6] concerns the target Delta-type opioid receptor (Homo sapiens, UniProt P41143). The assay is described as follows: Displacement of [3H]NTI from delta opioid receptor expressed in CHO cells. It is filed as cell-based. In short, it runs like this: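 CHO cell membranes (50 µg) expressing cloned mu, delta or kappa opioid receptors, labelled with […] (mu), [3H]NTI (delta) or [3H]norBNI (kappa), with varying drug concentrations, 90 min at 30 °C. IC50 from Hill-plot linear regression, converted to Ki by Cheng-Prusoff.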

The target of assay [7] is Kappa-type opioid receptor (Homo sapiens, UniProt P41145). The assay is described as follows: Displacement of [3H]norBNI from kappa opioid receptor expressed in CHO cells. Format: cell-based.
Kappa-type opioid receptor, sequence (P41145 whole entry): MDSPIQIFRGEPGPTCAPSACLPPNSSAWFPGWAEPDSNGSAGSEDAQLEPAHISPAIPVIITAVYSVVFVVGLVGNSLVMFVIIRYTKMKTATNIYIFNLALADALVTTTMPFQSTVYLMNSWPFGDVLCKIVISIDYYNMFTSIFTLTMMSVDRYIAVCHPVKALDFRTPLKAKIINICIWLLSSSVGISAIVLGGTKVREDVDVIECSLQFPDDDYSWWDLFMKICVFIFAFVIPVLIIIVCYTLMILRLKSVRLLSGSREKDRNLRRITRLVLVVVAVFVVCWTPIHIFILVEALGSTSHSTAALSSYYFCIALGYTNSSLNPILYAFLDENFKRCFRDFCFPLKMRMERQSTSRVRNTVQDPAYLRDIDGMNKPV

The structures appear in SMILES notation. pKi: −log10 of the molar value. Some results are limits rather than exact numbers.

T1 sequence (P35372 whole entry): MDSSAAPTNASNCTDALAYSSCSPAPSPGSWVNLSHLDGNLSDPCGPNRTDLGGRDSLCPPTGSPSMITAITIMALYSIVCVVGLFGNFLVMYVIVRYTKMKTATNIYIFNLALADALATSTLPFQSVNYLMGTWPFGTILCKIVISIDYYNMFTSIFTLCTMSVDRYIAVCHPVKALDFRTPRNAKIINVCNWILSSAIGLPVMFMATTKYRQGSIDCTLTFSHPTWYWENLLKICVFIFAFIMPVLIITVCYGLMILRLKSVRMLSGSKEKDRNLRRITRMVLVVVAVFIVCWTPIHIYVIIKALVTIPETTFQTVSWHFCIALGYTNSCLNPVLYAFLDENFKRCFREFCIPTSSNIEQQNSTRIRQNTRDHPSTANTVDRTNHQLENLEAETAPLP
Delta-type opioid receptor, sequence (P41143 whole entry): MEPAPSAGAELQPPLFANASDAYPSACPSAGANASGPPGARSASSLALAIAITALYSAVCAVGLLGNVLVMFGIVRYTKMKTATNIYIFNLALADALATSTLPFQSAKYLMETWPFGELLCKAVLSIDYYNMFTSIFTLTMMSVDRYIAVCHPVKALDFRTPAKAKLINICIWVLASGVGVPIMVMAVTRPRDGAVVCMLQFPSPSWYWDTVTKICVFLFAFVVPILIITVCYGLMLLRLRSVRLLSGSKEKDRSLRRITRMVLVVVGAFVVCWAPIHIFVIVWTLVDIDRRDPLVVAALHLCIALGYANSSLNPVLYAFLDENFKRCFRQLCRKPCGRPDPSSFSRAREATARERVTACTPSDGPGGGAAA

With `COc1cccc2c1[C@]13CCN(CC4CC4)[C@H](C2)[C@]1(OC)CCC(=O)C3`, the Ratio Ki in the assay listed under Homo sapiens [1] came out at 45; in the assay filed under Homo sapiens [2] it was 40.
On to `O=C(O[C@@]12CCC(=O)[C@@H]3Oc4c(O)ccc5c4[C@@]31CCN(CC1CC1)[C@@H]2C5)c1ccncc1`, for which the Ratio Ki in the assay filed under Homo sapiens [1] turned out to be 9; in the assay filed under Homo sapiens [2], 73. Moreover, the Activity at Mu-type opioid receptor [3] was determined as 0%.
As to `O=C(O[C@@]12CCC(=O)[C@@H]3Oc4c(O)ccc5c4[C@@]31CCN(CC1CC1)[C@@H]2C5)c1cc2ccccc2cn1`, the Ratio Ki in the assay listed under Homo sapiens [1] and in the assay listed under Homo sapiens [2] was greater than 146 in each case. Further, at Mu-type opioid receptor [3], the Activity amounted to 0%.
Consider `O=C(O[C@@]12CCC(=O)[C@@H]3Oc4c(O)ccc5c4[C@@]31CCN(CC1CC1)[C@@H]2C5)c1ccccc1`, for which the values for the Ratio Ki in the assay filed under Homo sapiens [1] and in the assay listed under Homo sapiens [2] were 5 and greater than 81, respectively. At Mu-type opioid receptor [3], the Activity worked out at 0%.
Regarding `O=C(O[C@@]12CCC(=O)[C@@H]3Oc4c(O)ccc5c4[C@@]31CCN(CC1CC1)[C@@H]2C5)c1ccccn1`, the Ratio Ki amounted to 182 in the assay listed under Homo sapiens [1] and 838 in the assay filed under Homo sapiens [2]. For the same molecule, the Activity on Mu-type opioid receptor [3] is 0%. This molecule also gave a Ke at Mu-type opioid receptor [4] of 0.2 nM.
With `O=C(O[C@@]12CCC(=O)[C@@H]3Oc4c(O)ccc5c4[C@@]31CCN(CC1CC1)[C@@H]2C5)c1cnc2ccccc2c1`, the results for the Ratio Ki in the assay listed under Homo sapiens [1] and in the assay filed under Homo sapiens [2] were 55 and 304, respectively. On Mu-type opioid receptor [3], the Activity worked out at 22%.
On the same counts, the results for `O=C(O[C@@]12CCC(=O)[C@@H]3Oc4c(O)ccc5c4[C@@]31CCN(CC1CC1)[C@@H]2C5)c1ccc2ccccc2n1` are 47, 16 and 0%.
In the case of `O=C(O[C@@]12CCC(=O)[C@@H]3Oc4c(O)ccc5c4[C@@]31CCN(CC1CC1)[C@@H]2C5)c1cccnc1`, the results for the Ratio Ki in the assay filed under Homo sapiens [1] and in the assay filed under Homo sapiens [2] were 30 and 107, respectively. For the same molecule, on Mu-type opioid receptor [3], the Activity worked out at 0%.
In the case of `O=C(O[C@@]12CCC(=O)[C@@H]3Oc4c(O)ccc5c4[C@@]31CCN(CC1CC1)[C@@H]2C5)c1ccc2ccccc2c1`, the Ratio Ki in the assay listed under Homo sapiens [1] is less than 1; in the assay filed under Homo sapiens [2] it was 4. The Activity at Mu-type opioid receptor [3] came to 0%.
In the case of `COC(=O)/C=C/C(=O)N[C@@H]1CC[C@@]2(O)[C@H]3Cc4ccc(O)c5c4[C@@]2(CCN3CC2CC2)[C@H]1O5`, the negative logarithm of the Ki (pKi) at Mu-type opioid receptor [5] is 9.39; in assay [6], 7.56; in assay [7], 9.03. Moreover, at Mu-type opioid receptor [3], the Activity stood at 0%.
With `C[C@@H](O)[C@H](NC(=O)[C@H](NC(=O)[C@@H](NC(=O)[C@H](CCCNC(=N)N)NC(=O)C(Cc1c[nH]c2ccccc12)NC(=O)[C@@H](Cc1ccc(O)cc1)NC(=O)[C@H](CS)NC(=O)[C@H](N)Cc1ccccc1)[C@@H](C)O)C(C)(C)S)C(=O)O` (stereo in doubt), the Ratio Ki in the assay listed under Homo sapiens [1] was determined as 501; in the assay listed under Homo sapiens [2], 713. On Mu-type opioid receptor [3], the Activity amounted to 0%.

For orientation: pKi means −log10 of the Ki, conventionally taken in molar units.

The values are drawn from ChEMBL document CHEMBL1153911 (Bioorg Med Chem Lett, 2009).
